Screening data (PubChem BioAssay)
PAD4 FP inh – inhibitors of human PAD4 | Q9UM07 | recombinant PAD4, RCA probe fluorescence polarization | inhibition, % at 6.36 µM | hit rate 0.41% among 330,000;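 active means percent inhibition above a cutoff equal to the mean of all tested compounds plus 3 SD, cut at about 15% in these data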;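 further: 0% = PAD4 with RCA probe and DMSO and 100% = probe without PAD4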
PRMT1 inh – blocks human protein arginine methyltransferase 1. hit rate 1.3% among 370,000. recombinant PRMT1, activity-based probe fluorescence polarization. AID 652257. Q99873. inhibition, % at 2.79 µM;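 active means inhibition above about 21% made by adding two undisclosed values, limit read from the data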
TDP2 absorb – blocks human TDP2 phosphodiesterase activity; hit rate 0.34% among 370,000; O95551; inhibition, % at 12.8 µM; AID 720702; recombinant TDP2, T5PNP hydrolysis, p-nitrophenol absorbance 415 nm;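 active means inhibition above the mean of all tested compounds plus 3 SD, set per campaign, cut at about 25% in these data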;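 further: 0% = DMSO with enzyme and 100% = buffer with substrate but no TDP2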
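System – recombinant human TDP2 · Quantity – TDP2 enzyme at 120 nM final · Doses – single concentration, 12.8 µM nominal, with 1% DMSO · Incubation – 2 h at 37 °C · Measured by – epi absorbance of p-nitrophenol freed from T5PNP by hydrolysis · Read-out – % inhibition relative to enzyme-containing and enzyme-free wells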
Apaf1 inhib – blocks human Apaf-1 apoptosome activity. O14727. reconstituted apoptosome caspase-3 activity, DEVD-Rh110 fluorescence. AID 489030. hit rate 0.71% among 330,000. inhibition, % at 20 µM; active means inhibition of at least 40% at 20 µM;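 further: plate controls were DMSO wells for no effect and DEVD-CHO caspase inhibitor wells for full effect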
Target sequence (O14727 whole entry, looked up): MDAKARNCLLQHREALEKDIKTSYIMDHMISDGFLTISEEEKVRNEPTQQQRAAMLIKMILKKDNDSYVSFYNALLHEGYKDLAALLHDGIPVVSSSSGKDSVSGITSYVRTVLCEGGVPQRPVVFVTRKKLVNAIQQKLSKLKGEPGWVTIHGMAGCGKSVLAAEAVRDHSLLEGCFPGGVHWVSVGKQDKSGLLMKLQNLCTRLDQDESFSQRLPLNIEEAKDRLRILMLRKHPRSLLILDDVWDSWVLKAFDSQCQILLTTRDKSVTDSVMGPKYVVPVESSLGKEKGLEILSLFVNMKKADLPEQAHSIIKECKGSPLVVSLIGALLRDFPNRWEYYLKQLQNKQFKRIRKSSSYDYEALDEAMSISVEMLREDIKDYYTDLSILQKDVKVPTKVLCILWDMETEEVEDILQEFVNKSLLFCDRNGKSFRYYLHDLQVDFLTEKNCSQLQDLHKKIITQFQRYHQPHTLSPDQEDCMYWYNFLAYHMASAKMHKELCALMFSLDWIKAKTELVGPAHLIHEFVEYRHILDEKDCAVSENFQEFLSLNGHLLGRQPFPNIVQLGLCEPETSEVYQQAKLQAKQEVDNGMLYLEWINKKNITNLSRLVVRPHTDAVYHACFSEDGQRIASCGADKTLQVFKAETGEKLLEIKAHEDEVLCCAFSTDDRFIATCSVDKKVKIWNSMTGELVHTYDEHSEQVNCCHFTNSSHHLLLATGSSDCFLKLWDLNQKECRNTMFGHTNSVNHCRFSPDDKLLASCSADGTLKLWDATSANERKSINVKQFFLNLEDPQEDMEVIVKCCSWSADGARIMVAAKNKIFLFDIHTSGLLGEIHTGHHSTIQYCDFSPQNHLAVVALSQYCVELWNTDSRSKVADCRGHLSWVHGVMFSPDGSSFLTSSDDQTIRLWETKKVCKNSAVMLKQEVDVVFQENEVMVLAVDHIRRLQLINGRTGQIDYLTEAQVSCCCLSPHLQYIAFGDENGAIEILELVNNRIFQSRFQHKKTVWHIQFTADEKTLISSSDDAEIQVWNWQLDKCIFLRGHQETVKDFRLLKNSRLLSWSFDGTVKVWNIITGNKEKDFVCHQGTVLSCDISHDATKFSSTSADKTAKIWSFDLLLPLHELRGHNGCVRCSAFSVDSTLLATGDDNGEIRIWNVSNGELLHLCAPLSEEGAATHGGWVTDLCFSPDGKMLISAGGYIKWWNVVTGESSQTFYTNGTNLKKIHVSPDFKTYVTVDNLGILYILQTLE
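Assay system – apoptosome proteins · Medium – Hepes buffer, pH 7.5 · Also added – cytochrome c with DEVD-Rh110 · Timing – 30 min compound preincubation, 50 min activation, room temperature · Detection – Rh110 fluorescence, excitation 480 nm, emission 540 nm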
GSTO1 counter – counter-screen for RBBP9 inhibitors: inhibitors of human GSTO1; hit rate 1.1% among 300,000; P78417; recombinant GSTO1, activity-based probe fluorescence polarization; inhibition, % at 5.96 µM;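 active means inhibition above the campaign mean inhibition plus 3 SD, cut at about 35% in these data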;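 further: 0% = GSTO1-1 with DMSO and 100% = wells lacking GSTO1-1 enzyme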
PAD4 confirm – PAD4 (human) inhibition, confirmed. shares compounds with PAD4 FP inh. inhibition, % at 6.36 µM. recombinant PAD4, RCA probe fluorescence polarization. hit rate 28% among 1,200;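 active means mean inhibition across replicates above the hit cutoff set by the earlier primary screen, cut at about 15% in these data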;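 further: inhibitors block active-site labeling by the probe so polarization falls; 0% = PAD4 with probe and DMSO and 100% = probe without PAD4 enzyme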
* hit, by the source's call. This is a sample that favours compounds with a hit; in the whole collection about 2.6% have one here.

How did CN1CC=C2C(C#N)=C(N)C(C#N)(C#N)[C@H](c3ccoc3)[C@H]2C1 do in these assays?
PAD4 FP inh: 21.8*; Apaf1 inhib: 25.3; GSTO1 counter: 41.4*; PAD4 confirm: -2.3

How did Cc1cc2cc(CNC(=O)C(C)Oc3ccccc3)ccc2n1C (stereo unspecified) do in these assays?
PAD4 FP inh: 28.7*; PRMT1 inh: 9.7; TDP2 absorb: 9.0; Apaf1 inhib: 4.3; GSTO1 counter: 10.7; PAD4 confirm: 4.3

How did O=S(=O)(c1cccs1)N1CCC(c2cn3ccccc3n2)CC1 do in these assays?
PRMT1 inh: 6.2; TDP2 absorb: 2.6

What do the screens show for `O=C(NC(=S)Nc1ccc(F)c([N+](=O)[O-])c1)c1ccccc1F`?
PAD4 FP inh: 17.5*; PRMT1 inh: 33.0*; TDP2 absorb: -3.7; Apaf1 inhib: 7.4; GSTO1 counter: 10.9; PAD4 confirm: 3.1

Results for COc1ccccc1C(=O)N(Cc1ccccn1)CC1CCCO1 (stereo unspecified) ?
PRMT1 inh: -0.9; TDP2 absorb: -8.5

What do the screens show for `COCCNC[C@@]12CO[C@H](c3ccc(Cl)cc3)N1[C@@H](c1ccc(Cl)cc1)SC2`?
PRMT1 inh: 3.2; TDP2 absorb: 2.5

How did O=C1/C(=C\c2ccco2)SC(=S)N1c1ccc(O)cc1 do in these assays?
PAD4 FP inh: -10.9; PRMT1 inh: 14.0; TDP2 absorb: 8.2; Apaf1 inhib: 12.4; GSTO1 counter: 29.0

How did CC(C(=O)NC1C(=O)N2C(C(=O)O)=C(CSc3nnnn3C)CSC12)n1cc(Br)cn1 (stereo unspecified) do in these assays?
PAD4 FP inh: -2.8; PRMT1 inh: 19.8; TDP2 absorb: 12.2; Apaf1 inhib: -4.0; GSTO1 counter: -2.8

How did Cc1ccc(NC(=O)C(C)N2CCOCC2)c(C(=O)c2ccccc2)c1 (stereo unspecified) do in these assays?
PAD4 FP inh: 39.8*; PRMT1 inh: -0.8; TDP2 absorb: 12.1; Apaf1 inhib: 8.5; GSTO1 counter: 2.3; PAD4 confirm: 1.8

Results for C=CCN1CN(S(=O)(=O)c2cccc(Cl)c2)c2nc3ccccc3nc21 ?
PAD4 FP inh: 46.4*; PRMT1 inh: 3.9; TDP2 absorb: 7.0; Apaf1 inhib: 6.0; GSTO1 counter: -1.4; PAD4 confirm: 3.0

Results for CCOC(=O)c1ccccc1NC(=O)c1ccccc1SC ?
PAD4 FP inh: -7.3; PRMT1 inh: -0.3; TDP2 absorb: -5.1; Apaf1 inhib: 1.5; GSTO1 counter: 7.1

Results for CCOC(=O)c1sc2nc(CSc3ccccc3)nc(N3CCC(C(N)=O)CC3)c2c1C ?
PAD4 FP inh: 39.9*; PRMT1 inh: -4.5; TDP2 absorb: 6.9; Apaf1 inhib: 25.4; GSTO1 counter: -6.7; PAD4 confirm: -0.9

How did COc1ccc(-n2c(SCC(=O)Nc3cc(C)c(NC(=O)c4ccccc4)cc3OC)nnc2-c2cccnc2)cc1 do in these assays?
PRMT1 inh: -2.9; TDP2 absorb: 1.5

Results for COc1cc(/C=C/C(=O)OCC(=O)N(C)Cc2ccccc2)cc(OC)c1OC ?
PAD4 FP inh: 25.8*; PRMT1 inh: -0.1; TDP2 absorb: 4.3; Apaf1 inhib: 5.5; PAD4 confirm: -5.2

Results for Cc1cccc(CN2CCN(C3CN(Cc4cn(Cc5ccc(C(F)(F)F)cc5)nn4)S(=O)(=O)C3)CC2)c1 (stereo unspecified) ?
PRMT1 inh: 0.8; TDP2 absorb: 9.4

How did COc1ccc(S[C@]2(C(=O)N3CCN(c4ncccn4)CC3)CC(=O)N(c3ccsc3)[C@@H]2c2ccc(OC)cc2)cc1 do in these assays?
PRMT1 inh: 2.1; TDP2 absorb: 3.9

Results for O=C1CSC(c2ccccc2O)N1Cc1ccccc1 (stereo unspecified) ?
PAD4 FP inh: 40.5*; PRMT1 inh: 4.9; TDP2 absorb: -15.5; Apaf1 inhib: 5.4; GSTO1 counter: 4.6; PAD4 confirm: 0.3

Results for Cc1c(CN2CCCC(C)C2)c(O)n(CCO)c(=O)c1C#N (stereo unspecified) ?
PAD4 FP inh: 5.2; PRMT1 inh: 8.0; TDP2 absorb: 5.3; Apaf1 inhib: -3.9; GSTO1 counter: 10.4

How did COC(=O)[C@@H]1C[C@]2(OC(=O)c3ccccc3)C=CC(=O)C[C@@H]2N1C(=O)OCc1ccccc1 do in these assays?
PAD4 FP inh: 19.2*; PRMT1 inh: -1.4; TDP2 absorb: -1.3; Apaf1 inhib: 21.4; GSTO1 counter: 5.7; PAD4 confirm: 21.9*

How did COC(=O)C1=C(C)N(Cc2ccc(C(F)(F)F)cc2)C(=NCc2ccccc2)NC1c1ccc(Cl)cc1 (stereo unspecified) do in these assays?
PRMT1 inh: -5.3; TDP2 absorb: -7.3

What do the screens show for `O=C(O)c1ccccc1Sc1c([N+](=O)[O-])cc(C(F)(F)F)cc1[N+](=O)[O-]`?
PAD4 FP inh: 45.0*; PRMT1 inh: 4.0; TDP2 absorb: -5.7; Apaf1 inhib: -2.7; GSTO1 counter: 36.1*; PAD4 confirm: 25.8*

Results for COC(=O)C[C@@H]1C=C[C@H](NC(=O)Nc2ccc(F)cc2)[C@@H](CO)O1 ?
PRMT1 inh: -1.1; TDP2 absorb: 3.3

How did O=C(Nc1nc(=O)c2ccccc2s1)c1ccccc1 do in these assays?
PAD4 FP inh: 23.9*; PRMT1 inh: 74.6*; TDP2 absorb: 3.0; Apaf1 inhib: 15.5; GSTO1 counter: -7.2; PAD4 confirm: 2.5

What do the screens show for `COC(=O)[C@]12C[C@H](CC(=O)NCc3cccc4ccccc34)C(=O)N(Cc3ccc(Cl)cc3Cl)C1=C[C@H](C(C)(C)C)O[C@@H]2C`?
PRMT1 inh: -1.9; TDP2 absorb: -4.1

How did C/C(=N\NC(=O)C(=O)Nc1cccc(Cl)c1C)c1ccncc1 do in these assays?
PAD4 FP inh: 25.4*; PRMT1 inh: -0.4; TDP2 absorb: -13.9; Apaf1 inhib: 0.3; GSTO1 counter: 4.5; PAD4 confirm: 2.0

How did Cc1cc(=O)[nH]c(NN)n1 do in these assays?
PAD4 FP inh: 15.8*; PRMT1 inh: 1.9; TDP2 absorb: -4.2; Apaf1 inhib: -20.1; GSTO1 counter: -0.3; PAD4 confirm: 7.3

What do the screens show for `COc1ccc(OC)c2[nH]c(=O)c(CCNC(=O)CC(C)C)cc12`?
PAD4 FP inh: 49.9*; PRMT1 inh: 1.9; TDP2 absorb: 1.7; Apaf1 inhib: 7.4; GSTO1 counter: 1.8; PAD4 confirm: 6.9

What do the screens show for `COc1ccc(CC(=O)Nc2cccc(Cl)c2C)cc1S(=O)(=O)N1CCOCC1`?
PAD4 FP inh: -0.4; PRMT1 inh: 3.4; TDP2 absorb: 2.7; Apaf1 inhib: 1.7

What do the screens show for `CN(C)c1ccc(C2Nc3cccc4cccc(c34)N2)cc1`?
PAD4 FP inh: -0.6; PRMT1 inh: 3.7; TDP2 absorb: -0.3; Apaf1 inhib: 17.8; GSTO1 counter: 20.2

What do the screens show for `CC(=O)C1=C(c2ccccc2)N(C(C)=O)n2c(C)nnc2S1`?
PAD4 FP inh: 68.5*; PRMT1 inh: 73.5*; TDP2 absorb: 13.9; Apaf1 inhib: 21.7; GSTO1 counter: 6.2; PAD4 confirm: 59.0*

Results for COc1cc(/C=C2\C(=O)NN(c3ccccc3)C2=O)cc([N+](=O)[O-])c1O ?
PAD4 FP inh: -7.4; PRMT1 inh: 13.7; TDP2 absorb: -14.0; Apaf1 inhib: 12.4; GSTO1 counter: 12.0
